Converted amounts (≈) assume the structure as drawn.
Key:
Staphylococcus aureus [1] = test: Bactericidal activity against Staphylococcus aureus ATCC 29213 incubated for 24 hrs followed by re-plating on nutrient agar and measured after overnight incubation by two fold serial dilution method; assay type: functional; details: ATCC 29213, 24 h
Outline: (§1)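 After the MIC read, 100 µl from every tube without visible growth was spread on nutrient agar lacking compound. Plates were incubated overnight at 28 ± 1 °C. MBC was taken as the lowest concentration killing >99.9% of the initial population, seen as no growth on agar.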

Streptococcus agalactiae [2] = test: Antibacterial activity against Streptococcus agalactiae WB1445 after 24 hrs by two fold serial dilution method; assay type: functional; details: WB1445, 24 h
Outline: (§2)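 Broth two-fold serial dilution per CLSI, in nutrient broth. Inoculum from 24 h cultures at 28 ± 1 °C, adjusted in saline to 1×10^7-2×10^7 cfu/mL, then diluted to 1×10^5-2×10^5 cfu/mL. Test range 256 down to 0.50 µM and lower. Tubes held 24 h at 28 ± 1 °C. MIC read visually. Enrofloxacin and norfloxacin served as standards.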

Streptococcus agalactiae [3] = test: Bactericidal activity against Streptococcus agalactiae WB1445 incubated for 24 hrs followed by re-plating on nutrient agar and measured after overnight incubation by two fold serial dilution method; assay type: functional; details: WB1445, 24 h; outline: as §1
Flavobacterium columnare [4] = test: Antibacterial activity against Flavobacterium columnare FC-G1 after 24 hrs by two fold serial dilution method; assay type: functional; details: FC-G1, 24 h; outline: as §2
Staphylococcus aureus [5] = test: Antibacterial activity against Staphylococcus aureus ATCC 29213 after 24 hrs by two fold serial dilution method; assay type: functional; details: ATCC 29213, 24 h; outline: as §2
Escherichia coli [6] = test: Bactericidal activity against Escherichia coli ATCC 35150 incubated for 24 hrs followed by re-plating on nutrient agar and measured after overnight incubation by two fold serial dilution method; assay type: functional; details: ATCC 35150, 24 h; outline: as §1
Flavobacterium columnare [7] = test: Bactericidal activity against Flavobacterium columnare FC-G1 incubated for 24 hrs followed by re-plating on nutrient agar and measured after overnight incubation by two fold serial dilution method; assay type: functional; details: FC-G1, 24 h; outline: as §1
Escherichia coli [8] = test: Antibacterial activity against Escherichia coli ATCC 35150 after 24 hrs by two fold serial dilution method; assay type: functional; details: ATCC 35150, 24 h; outline: as §2
[9] = Inhibition of Escherichia coli ATCC 35150 FabI in presence of t-O-NAC and NADH up to 1 min by spectrophotometric analysis
Outline: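 Recombinant His-tagged FabI, expressed in E. coli BL21(DE3) and purified on Ni-NTA, was used at 20 µL of 100 µg/mL stock in 0.1 M PBS-DTT. Compounds were tested at 128-1 µM with 10 µL of 4 mM t-O-NAC, and 20 µL of 2 mM NADH started the reaction. NADH oxidation was followed at 340 nm for 1 min. IC50 came from dose-response plots.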

[10] = biological target: T1, Enoyl-(Acyl-carrier-protein) reductase II (Streptococcus agalactiae serotype V (strain ATCC BAA-611 / 2603 V/R), UniProt Q8E1K8); test: Inhibition of Streptococcus agalactiae WB1445 FabK in presence of t-O-NAC and NADH up to 1 min by spectrophotometric analysis
T1 sequence (Q8E1K8 whole entry): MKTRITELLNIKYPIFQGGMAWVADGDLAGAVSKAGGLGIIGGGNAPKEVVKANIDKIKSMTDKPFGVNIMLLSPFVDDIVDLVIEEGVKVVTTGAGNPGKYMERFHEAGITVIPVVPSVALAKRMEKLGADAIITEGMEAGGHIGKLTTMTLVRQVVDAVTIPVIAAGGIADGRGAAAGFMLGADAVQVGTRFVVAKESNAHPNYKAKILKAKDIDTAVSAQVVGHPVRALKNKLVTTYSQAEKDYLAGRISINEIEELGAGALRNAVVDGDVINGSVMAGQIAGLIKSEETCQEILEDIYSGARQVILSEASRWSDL
Outline: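 Recombinant His-tagged FabK (20 µL of 150 µg/mL stock) was assayed in 100 µL of 0.1 M ADA-DTT, pH 6.5, against compounds at 128-1 µM, with 10 µL of 4 mM t-O-NAC. Addition of 20 µL of 2 mM NADH started the reaction. Absorbance at 340 nm was read for 1 min. IC50 was estimated from dose-response curves.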

MIC (Streptococcus agalactiae [2]) [µM]	MIC (Flavobacterium columnare [4]) [µM]	MIC (Staphylococcus aureus [5]) [µM]	MIC (Escherichia coli [8]) [µM]	IC50 [9] [µM]	IC50 [10] [µM]	Structure (SMILES)	MBC (Staphylococcus aureus [1]) [µM]	MBC (Streptococcus agalactiae [3]) [µM]	MBC (Escherichia coli [6]) [µM]	MBC (Flavobacterium columnare [7]) [µM]
> 256	> 256	> 256	16 (≈ 4.32 µg/mL)	–	–	Cc1cn(CCOc2ccc3ccc(=O)oc3c2)cn1	> 256	> 256	64 (≈ 17.3 µg/mL)	> 256
32 (≈ 12.9 µg/mL)	16 (≈ 6.47 µg/mL)	32 (≈ 12.9 µg/mL)	> 256	–	–	Cc1cc(=O)oc2cc(OCCCCCCCCn3cnc4ccccc43)ccc12	256 (≈ 104 µg/mL)	64 (≈ 25.9 µg/mL)	> 256	64 (≈ 25.9 µg/mL)
> 256	64 (≈ 20 µg/mL)	64 (≈ 20 µg/mL)	32 (≈ 10 µg/mL)	–	–	O=c1ccc2ccc(OCCCCCCn3ccnc3)cc2o1	64 (≈ 20 µg/mL)	> 256	64 (≈ 20 µg/mL)	128 (≈ 40 µg/mL)
> 256	> 256	> 256	16 (≈ 4.77 µg/mL)	–	–	Cc1cn(CCCCOc2ccc3ccc(=O)oc3c2)cn1	> 256	> 256	32 (≈ 9.55 µg/mL)	> 256
> 256	> 256	> 256	64 (≈ 17.3 µg/mL)	–	–	Cc1nccn1CCOc1ccc2ccc(=O)oc2c1	> 256	> 256	256 (≈ 69.2 µg/mL)	> 256
> 256	> 256	64 (≈ 18.2 µg/mL)	128 (≈ 36.4 µg/mL)	–	–	O=c1ccc2ccc(OCCCCn3ccnc3)cc2o1	256 (≈ 72.8 µg/mL)	> 256	256 (≈ 72.8 µg/mL)	> 256
32 (≈ 11.4 µg/mL)	16 (≈ 5.69 µg/mL)	32 (≈ 11.4 µg/mL)	> 256	–	–	Cc1cc(=O)oc2cc(OCCCCCCCCn3cncn3)ccc12	256 (≈ 91 µg/mL)	64 (≈ 22.7 µg/mL)	> 256	64 (≈ 22.7 µg/mL)
> 256	> 256	> 256	> 256	–	–	O=c1ccc2ccc(OCCCCBr)cc2o1	> 256	> 256	> 256	> 256
8 (≈ 2.95 µg/mL)	8 (≈ 2.95 µg/mL)	32 (≈ 11.8 µg/mL)	> 256	–	–	Cc1cn(CCCCCCCCOc2ccc3c(C)cc(=O)oc3c2)cn1	256 (≈ 94.3 µg/mL)	32 (≈ 11.8 µg/mL)	> 256	16 (≈ 5.9 µg/mL)
> 256	> 256	> 256	> 256	–	–	O=c1ccc2ccc(OCCBr)cc2o1	> 256	> 256	> 256	> 256
8 (≈ 2.72 µg/mL)	4 (≈ 1.36 µg/mL)	16 (≈ 5.45 µg/mL)	> 256	158	2.74	O=c1ccc2ccc(OCCCCCCCCn3ccnc3)cc2o1	128 (≈ 43.6 µg/mL)	16 (≈ 5.45 µg/mL)	> 256	8 (≈ 2.72 µg/mL)
16 (≈ 5.9 µg/mL)	4 (≈ 1.47 µg/mL)	64 (≈ 23.6 µg/mL)	> 256	–	–	Cc1cc(=O)oc2cc(OCCCCCCCCn3ccnc3C)ccc12	256 (≈ 94.3 µg/mL)	16 (≈ 5.9 µg/mL)	> 256	8 (≈ 2.95 µg/mL)
> 256	> 256	> 256	32 (≈ 11.5 µg/mL)	–	–	O=c1ccc2ccc(OCCCCn3ccnc3-c3ccccc3)cc2o1	> 256	> 256	128 (≈ 46.1 µg/mL)	> 256
> 256	> 256	64 (≈ 19.6 µg/mL)	128 (≈ 39.2 µg/mL)	–	–	O=c1ccc2ccc(OCCn3cnc4ccccc43)cc2o1	256 (≈ 78.4 µg/mL)	> 256	256 (≈ 78.4 µg/mL)	> 256
> 256	> 256	–	–	–	–	NCCCCCCCCOc1ccc2ccc(=O)oc2c1	–	> 256	–	> 256
> 256	> 256	> 256	> 256	–	–	O=c1ccc2ccc(OCCCCCCn3ccnc3-c3ccccc3)cc2o1	> 256	> 256	> 256	> 256

— ChEMBL document CHEMBL4251599, “Synthesis and biological evaluation of coumarin derivatives containing imidazole skeleton as potential antibacterial agents” (Eur J Med Chem, 2018)
